We go through 30 compounds from ChEMBL document CHEMBL1145950, “2-arylureidobenzoic acids: selective noncompetitive antagonists for the homomeric kainate receptor subtype GluR5” (J Med Chem, 2003).

pIC50: −log10 of the molar value.

The target of assay [1] is T1, Glutamate receptor ionotropic, kainate 1 (Homo sapiens, UniProt P39086). Briefly: In vitro inhibitory activity against human ionotropic glutamate receptor ionotropic kainate 1 (GluR-5) expressed in HEK293 cells. The class given is cell-based.
T1 sequence (P39086 whole entry): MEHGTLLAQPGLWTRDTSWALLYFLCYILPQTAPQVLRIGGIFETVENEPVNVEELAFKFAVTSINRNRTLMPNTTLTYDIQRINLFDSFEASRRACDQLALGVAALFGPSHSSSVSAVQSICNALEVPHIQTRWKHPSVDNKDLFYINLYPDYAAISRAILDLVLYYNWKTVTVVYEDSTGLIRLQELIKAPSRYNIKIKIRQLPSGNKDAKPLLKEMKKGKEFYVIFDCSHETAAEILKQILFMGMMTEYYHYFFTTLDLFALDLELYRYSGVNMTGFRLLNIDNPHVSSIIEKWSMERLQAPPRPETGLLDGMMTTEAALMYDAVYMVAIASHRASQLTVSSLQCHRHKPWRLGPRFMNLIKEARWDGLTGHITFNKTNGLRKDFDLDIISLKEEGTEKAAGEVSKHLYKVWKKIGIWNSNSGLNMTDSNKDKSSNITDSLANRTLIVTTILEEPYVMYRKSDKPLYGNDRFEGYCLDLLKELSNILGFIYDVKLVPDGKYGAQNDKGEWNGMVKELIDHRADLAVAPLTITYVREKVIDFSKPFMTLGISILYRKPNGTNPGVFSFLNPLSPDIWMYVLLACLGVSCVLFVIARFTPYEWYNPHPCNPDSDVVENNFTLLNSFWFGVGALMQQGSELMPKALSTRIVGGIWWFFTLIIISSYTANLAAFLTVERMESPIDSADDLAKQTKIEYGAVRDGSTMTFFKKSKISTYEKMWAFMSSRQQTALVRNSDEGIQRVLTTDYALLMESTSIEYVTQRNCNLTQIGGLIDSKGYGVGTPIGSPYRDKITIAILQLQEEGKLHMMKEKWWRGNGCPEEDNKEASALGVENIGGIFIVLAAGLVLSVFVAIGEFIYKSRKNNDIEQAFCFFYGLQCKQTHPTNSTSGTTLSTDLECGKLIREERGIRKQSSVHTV
Assay [2] addresses Glutamate receptor ionotropic, kainate 2 (Homo sapiens, UniProt Q13002). In words: In vitro inhibitory activity against Ionotropic glutamate receptor ionotropic kainate 2 (GluR-6) of HEK293 cells in FLIPR assay. Format: cell-based. In outline:
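Human GluR6 stably expressed in HEK293, plated 24 h before assay. Cells loaded with 2 µM Fluo-4-AM for 60 min at room temperature, washed into Na+-free Ringer, pH 7.4. Compound preincubated 1.5 min, then 0.2 µM domoate added (final). Inhibition of the FLIPR Ca2+ fluorescence rise (ex 488, em 510-570 nm) was measured; IC50 from ≥3 experiments.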

Assay [3] deals with Glutamate receptor 1 (Rattus norvegicus) (UniProt P19490). Briefly: In vitro inhibitory activity against Ionotropic glutamate receptor AMPA 1 of HEK293 cells in FLIPR assay.
Glutamate receptor 1 (Rattus norvegicus), sequence (P19490 whole entry, looked up): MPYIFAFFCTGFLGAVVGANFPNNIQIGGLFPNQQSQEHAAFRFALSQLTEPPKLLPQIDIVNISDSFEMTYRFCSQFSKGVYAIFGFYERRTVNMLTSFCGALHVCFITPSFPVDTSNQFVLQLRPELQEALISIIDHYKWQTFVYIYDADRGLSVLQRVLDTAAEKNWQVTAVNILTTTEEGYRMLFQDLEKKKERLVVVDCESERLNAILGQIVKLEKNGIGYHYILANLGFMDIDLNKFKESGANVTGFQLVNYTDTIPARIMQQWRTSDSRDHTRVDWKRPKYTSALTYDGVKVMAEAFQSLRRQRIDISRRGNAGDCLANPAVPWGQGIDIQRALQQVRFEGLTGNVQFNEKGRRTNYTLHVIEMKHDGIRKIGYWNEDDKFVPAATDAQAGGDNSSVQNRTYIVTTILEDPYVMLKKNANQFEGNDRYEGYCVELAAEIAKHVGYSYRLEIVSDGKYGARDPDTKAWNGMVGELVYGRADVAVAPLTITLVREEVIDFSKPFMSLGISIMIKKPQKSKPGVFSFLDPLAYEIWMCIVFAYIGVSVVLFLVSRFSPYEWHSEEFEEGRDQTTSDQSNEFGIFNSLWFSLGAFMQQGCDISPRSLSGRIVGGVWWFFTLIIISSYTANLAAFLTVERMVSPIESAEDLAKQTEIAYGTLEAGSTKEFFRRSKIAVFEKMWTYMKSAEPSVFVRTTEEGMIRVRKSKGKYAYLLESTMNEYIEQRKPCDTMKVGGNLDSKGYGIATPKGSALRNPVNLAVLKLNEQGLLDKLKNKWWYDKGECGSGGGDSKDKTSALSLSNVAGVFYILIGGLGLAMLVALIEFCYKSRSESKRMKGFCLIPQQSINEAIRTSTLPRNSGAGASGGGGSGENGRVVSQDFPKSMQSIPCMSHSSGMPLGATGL
In assay [4] the target is T1, Glutamate receptor ionotropic, kainate 1. In words: Binding inhibition of compound against Ionotropic glutamate receptor ionotropic kainate 1 (GluR5) using [3H]ATPA as radioligand. Summed up: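 GluR5-expressing HEK293 cell membranes (washed in 50 mM Tris-HCl pH 7.1, prepared at 0-4 °C) incubated with 3 nM [3H]ATPA, 46-84 µg protein/assay, 60 min at 2 °C; test compounds at 3-30 µM. Nonspecific binding defined with 0.6 mM Glu; rapid filtration, liquid scintillation counting. At least three separate experiments.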

The test system of assay [5] is Mus musculus. Briefly: ATPA induced rigidity in mice was determined after 30 minutes of administration. Format: functional. In outline: (§1)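 Female NMRI mice, 20-25 g. Test substance given intravenously, n = 8 per dose, 5 or 30 min before ATPA (30 mg/kg i.v.; 3 mg/mL in saline, pH 7). Rigidity scored every 5 min over 30 min after ATPA, as percent of rigid mice over time.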

Assay [6] addresses Glutamate receptor 4 (Rattus norvegicus) (UniProt P19493). In words: In vitro inhibitory activity against Ionotropic glutamate receptor AMPA 4 of HEK293 cells in FLIPR assay.
The subject of assay [7] is Mus musculus. In words: ATPA induced rigidity in mice was determined after 5 minutes of administration. Format: functional. In outline:
as §1

Assay [8] has as its target Glutamate receptor 3 (Rattus norvegicus) (UniProt P19492). Briefly: In vitro inhibitory activity against Ionotropic glutamate receptor AMPA 3 of HEK293 cells in FLIPR assay.
In assay [9] the target is Glutamate receptor 2 (Rattus norvegicus) (UniProt P19491). Briefly: In vitro inhibitory activity against Ionotropic glutamate receptor AMPA 2 of HEK293 cells in FLIPR assay.

Glutamate receptor 3 (Rattus norvegicus), sequence (P19492 whole entry, looked up): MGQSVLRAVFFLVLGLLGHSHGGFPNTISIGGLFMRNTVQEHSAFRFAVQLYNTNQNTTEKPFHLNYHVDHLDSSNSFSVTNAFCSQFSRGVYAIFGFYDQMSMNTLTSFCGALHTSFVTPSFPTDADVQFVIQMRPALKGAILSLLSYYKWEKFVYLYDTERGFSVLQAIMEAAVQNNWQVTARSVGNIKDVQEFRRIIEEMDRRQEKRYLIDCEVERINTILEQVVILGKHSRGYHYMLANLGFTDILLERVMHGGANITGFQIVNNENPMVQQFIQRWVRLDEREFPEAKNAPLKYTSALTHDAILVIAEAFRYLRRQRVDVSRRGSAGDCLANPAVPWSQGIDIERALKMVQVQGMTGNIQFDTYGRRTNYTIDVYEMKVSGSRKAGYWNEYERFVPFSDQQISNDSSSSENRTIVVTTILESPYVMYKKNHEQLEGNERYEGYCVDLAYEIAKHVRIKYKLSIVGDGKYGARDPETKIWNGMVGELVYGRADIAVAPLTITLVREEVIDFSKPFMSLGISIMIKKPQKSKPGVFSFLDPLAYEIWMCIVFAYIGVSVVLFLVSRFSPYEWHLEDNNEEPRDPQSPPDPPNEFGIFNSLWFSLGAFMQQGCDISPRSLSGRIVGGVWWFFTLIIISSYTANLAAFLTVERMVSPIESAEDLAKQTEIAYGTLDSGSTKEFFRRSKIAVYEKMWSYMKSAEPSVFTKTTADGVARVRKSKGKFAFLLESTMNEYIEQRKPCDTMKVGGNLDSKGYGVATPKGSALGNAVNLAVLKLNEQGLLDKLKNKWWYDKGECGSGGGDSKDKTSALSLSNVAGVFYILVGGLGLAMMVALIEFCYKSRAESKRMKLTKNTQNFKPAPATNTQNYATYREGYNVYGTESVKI
Glutamate receptor 4 (Rattus norvegicus), sequence (P19493 whole entry, looked up): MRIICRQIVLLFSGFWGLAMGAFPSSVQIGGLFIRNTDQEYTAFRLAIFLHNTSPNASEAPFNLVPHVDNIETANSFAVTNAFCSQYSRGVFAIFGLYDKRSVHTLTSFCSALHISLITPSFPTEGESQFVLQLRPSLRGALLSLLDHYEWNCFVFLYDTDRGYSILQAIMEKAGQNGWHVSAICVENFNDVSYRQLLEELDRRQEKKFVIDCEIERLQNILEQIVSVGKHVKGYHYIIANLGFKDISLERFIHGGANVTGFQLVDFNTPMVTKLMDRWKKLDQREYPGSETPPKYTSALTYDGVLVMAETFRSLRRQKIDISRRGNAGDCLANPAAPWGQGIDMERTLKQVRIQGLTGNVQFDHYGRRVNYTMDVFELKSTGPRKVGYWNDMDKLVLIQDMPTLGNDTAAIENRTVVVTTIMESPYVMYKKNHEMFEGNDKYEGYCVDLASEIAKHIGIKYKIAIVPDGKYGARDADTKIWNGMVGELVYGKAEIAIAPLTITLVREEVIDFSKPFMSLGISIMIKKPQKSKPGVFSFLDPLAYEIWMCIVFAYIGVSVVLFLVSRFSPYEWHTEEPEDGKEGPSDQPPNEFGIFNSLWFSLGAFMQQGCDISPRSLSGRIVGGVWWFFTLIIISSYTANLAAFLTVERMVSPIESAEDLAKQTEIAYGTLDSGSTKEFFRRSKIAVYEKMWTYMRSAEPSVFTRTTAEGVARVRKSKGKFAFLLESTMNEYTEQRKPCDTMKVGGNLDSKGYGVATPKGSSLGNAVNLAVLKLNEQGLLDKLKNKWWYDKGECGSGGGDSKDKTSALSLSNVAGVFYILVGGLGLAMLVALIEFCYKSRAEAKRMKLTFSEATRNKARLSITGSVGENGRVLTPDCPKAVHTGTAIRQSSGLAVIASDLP
Glutamate receptor ionotropic, kainate 2, sequence (Q13002 whole entry): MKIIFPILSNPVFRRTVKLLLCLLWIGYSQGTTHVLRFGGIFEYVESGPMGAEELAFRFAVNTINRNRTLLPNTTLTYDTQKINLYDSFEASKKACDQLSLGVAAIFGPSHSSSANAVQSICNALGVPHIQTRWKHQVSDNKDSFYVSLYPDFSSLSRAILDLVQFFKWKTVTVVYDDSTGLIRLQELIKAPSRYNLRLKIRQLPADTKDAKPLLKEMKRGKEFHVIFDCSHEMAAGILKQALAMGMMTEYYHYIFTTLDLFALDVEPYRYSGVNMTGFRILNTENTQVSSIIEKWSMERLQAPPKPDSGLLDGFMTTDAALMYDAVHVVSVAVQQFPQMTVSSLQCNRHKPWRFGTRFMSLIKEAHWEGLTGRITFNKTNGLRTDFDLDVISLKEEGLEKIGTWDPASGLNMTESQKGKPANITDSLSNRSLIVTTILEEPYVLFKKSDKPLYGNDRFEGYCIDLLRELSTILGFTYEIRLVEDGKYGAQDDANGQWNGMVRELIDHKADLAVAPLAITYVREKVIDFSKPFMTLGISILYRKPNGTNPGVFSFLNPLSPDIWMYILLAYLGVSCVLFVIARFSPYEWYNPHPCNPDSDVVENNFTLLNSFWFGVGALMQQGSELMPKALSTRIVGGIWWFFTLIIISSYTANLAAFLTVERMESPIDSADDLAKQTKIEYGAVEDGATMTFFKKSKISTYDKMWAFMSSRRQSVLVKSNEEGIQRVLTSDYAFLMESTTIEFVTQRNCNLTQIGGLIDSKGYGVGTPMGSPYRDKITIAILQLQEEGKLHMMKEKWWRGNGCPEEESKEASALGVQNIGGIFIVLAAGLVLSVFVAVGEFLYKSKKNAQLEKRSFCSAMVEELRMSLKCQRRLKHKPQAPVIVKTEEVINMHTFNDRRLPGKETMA

As usually defined, the pIC50 is −log10 of the IC50, conventionally taken in molar units. Low readings indicate a high IC50, high ones a low IC50. With `O=C(Nc1ccc(I)cc1)Nc1cc(Cl)ccc1C(=O)O`, in [1], the pIC50 was 5.33.
`O=C(Nc1cc(Cl)ccc1C(=O)O)Nc1ccccc1C(F)(F)F`: the pIC50 in assay [1] is 5.35.
Consider `O=C(Nc1ccncc1)Nc1cc(Cl)ccc1C(=O)O`, for which the pIC50 in [1] was 4.06.
Consider `O=C(Nc1cccc(F)c1)Nc1cc(Cl)ccc1C(=O)O`, for which the pIC50 in assay [1] is 5.12.
In turn, `O=C(Nc1ccccc1Cl)Nc1cc(Cl)ccc1C(=O)O` showed a pIC50 in [1] of 5.33.
The same measure, in the same setting: with `Cc1ccc(NC(=O)Nc2cccc(C(F)(F)F)c2)c(C(=O)O)c1` the figure was under 4.00; with `O=C(Nc1cc(Cl)ccc1C(=O)O)NC1CCCCC1`, under 4.00; with `O=C(Nc1ccc2c(c1)OCO2)Nc1cc(Cl)ccc1C(=O)O`, 5.44.
The same measure, in the same setting: as for `O=C(Nc1ccc2cc3ccccc3cc2c1)Nc1cc(Cl)ccc1C(=O)O`, the figure is under 4.52; as for `O=C(Nc1ccccc1)Nc1ccccc1C(=O)O`, under 4.00.
With `O=C(Nc1ccccc1I)Nc1cc(Cl)ccc1C(=O)O`, in assay [1], the pIC50 is 5.30.
For `O=C(Nc1cc2ccccc2[nH]1)Nc1cc(Cl)ccc1C(=O)O`, in assay [1], the pIC50 was 5.92.
In turn, `O=C(Nc1cccc(C(F)(F)F)c1)Nc1cc(F)ccc1C(=O)O` showed a pIC50 in [1] of 5.00.
On the same count and under the same terms, as for `O=C(Nc1ccc(Cl)cc1)Nc1cc(Cl)ccc1C(=O)O`, the figure is 5.51; as for `O=C(Nc1ccccc1)Nc1cc(Cl)ccc1C(=O)O`, 5.00; as for `O=C(Nc1cccc(C(F)(F)F)c1)Nc1cc(Cl)ccc1C(=O)O`, 5.30.
Compound `O=C(Nc1cc(Cl)ccc1C(=O)O)Nc1cccc2ccccc12` gave a pIC50 in assay [1] of 5.03.
The same measure, in the same setting: as for `O=C(Nc1cc(NC(=O)c2ccccc2)c(C(=O)O)cc1C(=O)O)c1ccccc1`, the figure is 5.80.
In the case of `COc1ccc(NC(=O)Nc2cc(Cl)ccc2C(=O)O)cc1`, the pIC50 in assay [1] is 5.00.
The same measure, in the same setting: as for `O=C(Nc1cccc(C(F)(F)F)c1)Nc1cc(Br)ccc1C(=O)O`, the figure is 5.21.
A word on the ED50: it is the midpoint of the dose-response relation. High values mean weaker potency, low ones greater potency. Turning to `O=C(Nc1ccc2ccccc2c1)Nc1cc(Cl)ccc1C(=O)O`, the pIC50 in assay [2] is 4.21; in [3], under 4.00; in assay [4], under 4.52; in [6], under 4.00; in assay [1], 5.92; in assay [8], under 4.00. The ED50 in assay [5] and in [7] was over 30 mg/kg throughout.
For the compound `O=C(Nc1cccc(Br)c1)Nc1cc(Cl)ccc1C(=O)O`, the pIC50 in [2] was 4.55; in assay [3], under 4.00; in assay [4], under 4.52; in assay [9], under 4.00; in assay [6] it was under 4.00; in assay [1] it was 5.32. In [8], this compound showed a pIC50 of under 4.00. For the same compound, the ED50 in [5] (Mus musculus, 0.5 h) came out at 24 mg/kg; in assay [7] (Mus musculus, 5 min), 4 mg/kg.
The compound `O=C(Nc1ccccc1Br)Nc1cc(Cl)ccc1C(=O)O` showed a pIC50 in [1] of 5.35.
Still for that read-out and setting: as for `Cc1cccc(NC(=O)Nc2cccc(C(F)(F)F)c2)c1C(=O)O`, the figure is under 4.00; as for `O=C(Nc1cccc(I)c1)Nc1cc(Cl)ccc1C(=O)O`, 5.66.
On the same count and under the same terms, as for `O=C(Nc1cc(Cl)ccc1C(=O)O)Nc1ccccc1-c1ccccc1`, the figure is under 5.00; as for `Cc1cccc(C(=O)O)c1NC(=O)Nc1cccc(C(F)(F)F)c1`, under 4.00.
In turn, `O=C(Nc1ccc(C(F)(F)F)cc1)Nc1cc(Cl)ccc1C(=O)O` showed a pIC50 in assay [1] of 5.32.
Compound `O=C(Nc1ccc(Br)cc1)Nc1cc(Cl)ccc1C(=O)O` had a pIC50 in [1] of 5.66.
Still for that read-out and setting: with `COc1cccc(NC(=O)Nc2cc(Cl)ccc2C(=O)O)c1` the figure was 5.43.
